Assay type in all cases: ADME, organism-based
For data set [1], the system named is Rattus norvegicus. The experiment in a line: Distribution of Se-75 activity in Liver of female Sprague-Dawley Rat 60 min after iv administration of dcompound. To be noted: in vivo, 1 h. Put shortly: (§1)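 Female Sprague-Dawley rats (100-300 g), five per group, got [75Se]selenonium salt in 0.2 mL saline (5-6 μCi) by lateral tail vein. They were killed by cardioectomy under chloroform anesthesia at the stated time. A sample of the large organ was weighed and gamma counted, and counts were converted to % injected dose/g. Values are mean and SEM of five.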

For data set [2], the system named is Rattus norvegicus. The experiment in a line: Distribution of Se-75 activity in blood of female Sprague-Dawley Rat 30 min after iv administration of compound. The conditions noted are these: in vivo, 0.5 h. Put shortly: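 Female Sprague-Dawley rats (100-300 g) got 5-6 μCi of [75Se]selenonium salt in 0.2 mL saline via lateral tail vein. Groups of five were anesthetized with chloroform at set times and killed by cardioectomy. Tissues were rinsed, blotted and weighed, then gamma-counted. Values are % injected dose per gram, mean and SEM of five.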

Data set [3] relates to Rattus norvegicus. The experiment in a line: Tissue radioactivity ratio in adrenal to Liver 5 min after Intravenous Injection in rats. To be noted: in vivo. The gist of the method: (§2)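 Same rat biodistribution: female Sprague-Dawley rats (100-300 g), 5-6 μCi [75Se]selenonium salt in 0.2 mL saline iv by tail vein, five per time point, killed by cardioectomy under chloroform. Ratios are tissue-to-tissue quotients of gamma-counted % injected dose per gram in each organ (adrenal, heart, kidney, liver, blood).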

Data set [4] has as its system Rattus norvegicus. The experiment in a line: Distribution of Se-75 activity in Adrenal of female Sprague-Dawley Rat 60 min after iv administration of compound. The conditions noted are these: in vivo, 1 h. Put shortly: (§3)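 Female Sprague-Dawley rats (100-300 g), five per group, got [75Se]selenonium salt by lateral tail vein: 0.2 mL saline with 5-6 μCi. Groups were killed by cardioectomy under chloroform anesthesia at the set times. The organ was taken intact, rinsed with saline, blotted, weighed and gamma counted. Values are % injected dose/g, mean and SEM of five.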

Data set [5] concerns Rattus norvegicus. The experiment in a line: Distribution of Se-75 activity in Heart of female Sprague-Dawley Rat 240 min after iv administration compound. To be noted: in vivo, 4 h. Put shortly:
as §3

Data set [6] deals with Rattus norvegicus. In words: Tissue radioactivity ratio in adrenal to blood 240 min after Intravenous Injection in rats. To be noted: other tissue, 4 h. The gist of the method:
as §2

Data set [7] concerns Rattus norvegicus. In words: Distribution of Se-75 activity in blood of female Sprague-Dawley Rat 120 min after iv administration of compound. The conditions noted are these: in vivo, 2 h. The gist of the method:
(§4)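 Tail-vein injection of 5-6 μCi [75Se]selenonium salt in 0.2 mL saline into female Sprague-Dawley rats (100-300 g), five per group. Rats were killed by cardioectomy under chloroform anesthesia at the time point. Radioactivity was gamma counted and expressed as % injected dose/g, mean and SEM of five.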

Data set [8] deals with Rattus norvegicus. The experiment in a line: Distribution of Se-75 activity in Lung of female Sprague-Dawley Rat 240 min after iv administration compound. The conditions noted are these: in vivo, 4 h. Put shortly:
as §1

Data set [9] deals with Rattus norvegicus. In words: Distribution of Se-75 activity in Kidney of female Sprague-Dawley Rat 240 min after iv administration compound. To be noted: in vivo, 4 h. The gist of the method: as §3
The subject of data set [10] is Rattus norvegicus. In words: Distribution of Se-75 activity in Adrenal of female Sprague-Dawley Rat 240 min after iv administration compound. To be noted: in vivo, 4 h. Put shortly: as §3
Data set [11] has as its system Rattus norvegicus. The experiment in a line: Tissue radioactivity ratio in Heart to Blood 60 min after Intravenous Injection in rats. The conditions noted are these: other tissue, 1 h. Put shortly: as §2
In data set [12] the test system is Rattus norvegicus. In words: Distribution of Se-75 activity in Liver of female Sprague-Dawley Rat 240 min after iv administration of compound. To be noted: in vivo, 4 h. The gist of the method:
as §1

Data set [13] concerns Rattus norvegicus. In words: Distribution of Se-75 activity in Adrenal of female Sprague-Dawley Rat 5 min after iv administration of compound. The conditions noted are these: in vivo. The gist of the method:
as §3

The test system of data set [14] is Rattus norvegicus. The experiment in a line: Distribution of Se-75 activity in Lung of female Sprague-Dawley Rat 5 min after iv administration of compound. The conditions noted are these: in vivo. The gist of the method: as §1
The test system of data set [15] is Rattus norvegicus. The experiment in a line: Distribution of Se-75 activity in Heart of female Sprague-Dawley Rat 120 min after iv administration compound. To be noted: in vivo, 2 h. Put shortly:
as §3

Data set [16] deals with Rattus norvegicus. The experiment in a line: Distribution of Se-75 activity in Brain of female Sprague-Dawley Rat 120 min after iv administration compound. The conditions noted are these: in vivo, 2 h.
Data set [17] deals with Rattus norvegicus. In words: Distribution of Se-75 activity in Adrenal of female Sprague-Dawley Rat 120 min after iv administration compound. To be noted: in vivo, 2 h. The gist of the method:
as §3

Data set [18] has as its system Rattus norvegicus. The experiment in a line: Distribution of Se-75 activity in Adrenal of female Sprague-Dawley Rat 30 min after iv administration of compound. To be noted: in vivo, 0.5 h. Put shortly: as §3
Data set [19] has as its system Rattus norvegicus. In words: Distribution of Se-75 activity in Lung of female Sprague-Dawley Rat 120 min after iv administration compound. The conditions noted are these: in vivo, 2 h. Put shortly: as §1
For data set [20], the system named is Rattus norvegicus. The experiment in a line: Distribution of Se-75 activity in Brain of female Sprague-Dawley Rat 240 min after iv administration compound. The conditions noted are these: in vivo, 4 h.
The test system of data set [21] is Rattus norvegicus. In words: Tissue radioactivity ratio in adrenal to blood 15 min after Intravenous Injection in rats. To be noted: other tissue, 0.25 h. The gist of the method: as §2
For data set [22], the system named is Rattus norvegicus. In words: Distribution of Se-75 activity in Kidney of female Sprague-Dawley Rat 120 min after iv administration compound. To be noted: in vivo, 2 h. Put shortly:
as §3

Data set [23] relates to Rattus norvegicus. In words: Tissue radioactivity ratio in adrenal to Kidney 30 min after Intravenous Injection in rats. The conditions noted are these: in vivo, 0.5 h. The gist of the method:
as §2

Data set [24] relates to Rattus norvegicus. In words: Distribution of Se-75 activity in Brain of female Sprague-Dawley Rat 60 min after iv administration of compound. The conditions noted are these: in vivo, 1 h.
Data set [25] concerns Rattus norvegicus. The experiment in a line: Distribution of Se-75 activity in Lung of female Sprague-Dawley Rat 120 min after iv administration of compound. The conditions noted are these: in vivo, 2 h. The gist of the method: as §1
For data set [26], the system named is Rattus norvegicus. The experiment in a line: Distribution of Se-75 activity in Adrenal of female Sprague-Dawley Rat 120 min after iv administration of compound. The conditions noted are these: in vivo, 2 h. Put shortly: as §3
For data set [27], the system named is Rattus norvegicus. In words: Distribution of Se-75 activity in Kidney of female Sprague-Dawley Rat 120 min after iv administration of compound. To be noted: in vivo, 2 h. The gist of the method: as §3
Data set [28] concerns Rattus norvegicus. In words: Distribution of Se-75 activity in Heart of female Sprague-Dawley Rat 240 min after iv administration of dose 5 uCi/0.2 mL. To be noted: in vivo, 4 h. The gist of the method: as §3
In data set [29] the test system is Rattus norvegicus. The experiment in a line: Distribution of Se-75 activity in Adrenal of female Sprague-Dawley Rat 240 min after iv administration of compound. To be noted: in vivo, 4 h. The gist of the method:
as §3

Data set [30] has as its system Rattus norvegicus. In words: Distribution of Se-75 activity in Lung of female Sprague-Dawley Rat 240 min after iv administration of compound. The conditions noted are these: in vivo, 4 h. The gist of the method:
as §1

Data set [31] has as its system Rattus norvegicus. The experiment in a line: Distribution of Se-75 activity in Brain of female Sprague-Dawley Rat 120 min after iv administration of compound. To be noted: in vivo, 2 h.
Data set [32] relates to Rattus norvegicus. The experiment in a line: Distribution of Se-75 activity in Kidney of female Sprague-Dawley Rat 240 min after iv administration of compound. The conditions noted are these: in vivo, 4 h. Put shortly:
as §3

The subject of data set [33] is Rattus norvegicus. In words: Distribution of Se-75 activity in blood of female Sprague-Dawley Rat 120 min after iv administration compound. The conditions noted are these: in vivo, 2 h. The gist of the method: as §4
Data set [34] deals with Rattus norvegicus. The experiment in a line: Distribution of Se-75 activity in Heart of female Sprague-Dawley Rat 120 min after iv administration of compound. To be noted: in vivo, 2 h. The gist of the method: as §3
In data set [35] the test system is Rattus norvegicus. The experiment in a line: Distribution of Se-75 activity in Liver of female Sprague-Dawley Rat 60 min after iv administration of compound. To be noted: in vivo, 1 h. Put shortly: as §1
Data set [36] relates to Rattus norvegicus. In words: Distribution of Se-75 activity in Brain of female Sprague-Dawley Rat 240 min after iv administration of compound. The conditions noted are these: in vivo, 4 h.

`COc1ccc(CC[Se+](C)C)cc1OC.[I-]`: the Dose/g in data set [1] was 0.62%; in data set [2], 0.22%; in [4], 0.71%; in [5], 0.06%; in data set [7], 0.08%; in data set [8], 0.07%. In addition, the Dose/g was found to be 0.16% in [9]; 0.64% in data set [10]; 0.18% in data set [12]; 0.86% in data set [13]; 1.44% in data set [14]; 0.17% in [15]. For the same compound, the Dose/g in data set [16] amounted to 0.01%; in data set [17], 0.74%; in data set [18], 0.94%; in data set [19], 0.19%; in data set [20] it was 0%; in data set [22] it was 0.33%. The Dose/g in [24] is given as 0.01%. For the same compound, the Ratio turned out to be 0.35 in data set [3]; 21.33 in data set [6]; 2.25 in data set [11]; 3.39 in data set [21]; 0.95 in data set [23].
With `C[Se+](C)CCc1ccc(O)c(O)c1.[Cl-]`, the Dose/g in [25] is reported as 0.2%; in [26], 0.73%; in data set [2], 0.28%; in data set [27] it was 0.29%; in data set [4], 0.87%; in data set [28], 0.16%. In addition, the Dose/g in data set [12] was 0.23%; in data set [29], 0.59%; in data set [30], 0.09%; in [13] it was 0.78%; in data set [14], 1.25%; in [31], 0%. The Dose/g worked out at 0.18% in data set [32]; 0.08% in data set [33]; 0.21% in data set [34]; 0.86% in data set [18]; 0.8% in [35]; 0% in data set [36]. This compound also came in with a Dose/g in data set [24] of 0.01%. Further, the Ratio in data set [3] is 0.42; in [6], 11.8; in [11], 2.55; in [21], 2.9; in data set [23], 0.81.

The record behind these values is ChEMBL document CHEMBL1122494, “New selenium-75 labeled radiopharmaceuticals: selenonium analogues of dopamine” (J Med Chem, 1983).
